Data taken from publication PMC3936293 (Theranostics, 2014).
Like-named read-outs stand apart in the source and are kept apart here.

Tests used:
[1] = literature data, ref [11]; cited from earlier work
[2] = Safety monitoring after injection; type: in vivo, human; conditions: 4 patients; laboratory tests before and 1-2 weeks after injection
Outline: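 Patients were monitored from tracer administration until the end of the last PET/CT session (20 h p.i.) by interview, electrocardiography, heart rate and blood pressure. Serum electrolytes, liver and pancreatic enzymes, creatinine and blood counts were measured before and 1-2 weeks after injection (130-233 MBq; 10-17 µg).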

[3] = Blood radioactivity clearance; type: in vivo, human; conditions: bi-exponential fit of blood radioactivity concentration, 4 patients
Outline: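 Four patients with newly diagnosed prostate cancer, fasted at least 4 h, received the 64Cu-labelled GRPr antagonist (130-233 MBq; 10-17 µg) diluted in 0.9% NaCl with 0.1% bovine serum albumin. Venous blood was drawn at 1, 2, 3, 4, 5, 10, 15 and 30 min and at 1, 2 and 4 h p.i. Radioactivity per mL was gamma-counted, reported as mean ± SD, and fitted bi-exponentially.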

[4] = PET/CT imaging of tumor and organ uptake; type: in vivo; conditions: male, human, total radioactivity
[5] = Metabolite analysis of plasma and urine by RP-HPLC; type: in vivo, human
Outline: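 Plasma was prepared by centrifuging blood drawn at 5 min, 30 min, 1 h and 4 h p.i., deproteinised with two volumes of ethanol, centrifuged again, and the supernatant analysed. In patient 2, a 2 h urine sample was loaded onto a C18 cartridge and eluted with ethanol. Analysis used reversed-phase HPLC (C18; 0.1% TFA in water/acetonitrile gradient) with photodiode-array and flow-through gamma detection.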

Radiation dosimetry = type: in vivo, human
Outline: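 PET scans were taken at 20 min, 4 h and 20 h p.i., with attenuation correction by 68Ge transmission or CT. Body-weight-normalised SUVs came from circular ROIs centred in each organ. Urine was collected to 18 h in patients 2 and 3, and total excretion was calculated from 1 mL aliquots. Absorbed doses were computed in OLINDA/EXM 1.0 from the time-activity curves and urinary excretion (dynamic bladder model, 3-h voiding interval). Values are mean ± SD.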

[6] = OLINDA/EXM 1.0, dynamic bladder model, 3-hour voiding interval, mean ± SD

Structure (SMILES): C[N+](C)(CF)CCO [^18F-fluorocholine]
- Effective dose [1]: 0.031 ± 0,007 mSv/MBq
- Radiation dose kidney [1]: 0.159 ± 0,072 mSv/MBq
- Radiation dose liver [1]: 0.059 ± 0,012 mSv/MBq
- Radiation dose spleen [1]: 0.054 ± 0,021 mSv/MBq
- Radiation dose urinary bladder wall [1]: 0.063 ± 0,060 mSv/MBq

Structure (SMILES): CC(C)C[C@H](NC(=O)C[C@H](O)[C@H](CC(C)C)NC(=O)[C@H](Cc1c[nH]cn1)NC(=O)CNC(=O)[C@@H](NC(=O)[C@H](C)NC(=O)[C@H](Cc1c[nH]c2ccccc12)NC(=O)[C@H](CCC(N)=O)NC(=O)[C@@H](Cc1ccccc1)NC(=O)COCCOCCOCCOCCNC(=O)CN1CCCN2CCN(CCCN(CC(=O)O)CC2)CC1)C(C)C)C(N)=O [^64Cu-CB-TE2A-AR06, (^64Cu-4,11-bis(carboxymethyl)-1,4,8,11-tetraazabicyclo(6.6.2)hexadecane)-PEG4-D-Phe-Gln-Trp-Ala-Val-Gly-His-Sta-LeuNH2, metal not drawn]
- changes in vital signs, laboratory studies or electrocardiograms [2]: No significant changes
- initial half-life in blood [3]: 5 min
- terminal half-life in blood [3]: 2.75 h
- SUV at 4 h ([4]; bladder): 14 ± 6.63 SUV
- SUV at 4 h ([4]; intestine): 0.78 ± 0.68 SUV
- SUV at 4 h ([4]; kidney parenchyma): 1.64 ± 0.37 SUV
- SUV at 20 h ([4]; kidney parenchyma): 0.71 ± 0.34 SUV
- SUV at 4 h ([4]; liver): 1.8 ± 1.02 SUV
- SUV at 4 h ([4]; pancreas): 6.73 ± 3.34 SUV
- SUV at 20 h ([4]; pancreas): 0.28 ± 0.22 SUV
- SUV at 4 h ([4]; prostate): 0.95 ± 0.42 SUV
- SUV at 4 h ([4]; urinary tract collection system): 5.86 ± 5.34 SUV
- metabolites in urine ([5]; patient 2, 2 h urine sample, C18 column, ethanol elution): Only the parent compound was detected
- metabolites in plasma ([5]; plasma at 5 min p.i., ethanol protein precipitation): No metabolites were detected
- Effective radiation dose (Radiation dosimetry; [6]): 0.019 ± 0.008 mSv/MBq
- Radiation dose urinary bladder wall (Radiation dosimetry; [6]): 0.176 ± 0.001 mSv/MBq
- Radiation dose kidney (Radiation dosimetry; OLINDA/EXM 1.0, mean ± SD): 0.033 ± 0.008 mSv/MBq
- Radiation dose liver (Radiation dosimetry; OLINDA/EXM 1.0, mean ± SD): 0.039 ± 0.020 mSv/MBq
- Radiation dose pancreas (Radiation dosimetry; OLINDA/EXM 1.0, mean ± SD): 0.094 ± 0.027 mSv/MBq
- Radiation dose spleen (Radiation dosimetry; OLINDA/EXM 1.0, mean ± SD): 0.031 ± 0.024 mSv/MBq
